Consider ten molecules from ChEMBL document CHEMBL3396952, “Structural and biological evaluation of a novel series of benzimidazole inhibitors of Francisella tularensis enoyl-ACP reductase (FabI)” (Bioorg Med Chem Lett, 2015).

≈ marks a conversion by molar mass, not a printed value.

For one assay, the system named is Francisella tularensis. Description: Antimicrobial activity against Francisella tularensis Utah 112 measured after overnight incubation by microdilution method. Type of assay: functional. In general terms: In broth dilution the organism is exposed to a series of concentrations in liquid medium.
Assay [1] in a line: Inhibition of N-terminus His-tagged Francisella tularensis subsp. Tularensis Schu4 Fab1 expressed in Escherichia coli […] (DE3) cells assessed as conversion of crotonyl-CoA and NADH to butyryl-CoA and NAD+ preincubated for 30 mins by fluorescence analysis. On the set-up: species or system Francisella tularensis subsp. tularensis SCHU S4. An outline of the steps: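 Experimental Ki came from varying crotonyl-CoA against inhibitor concentration at saturating NADH (200 µM). Calculated Ki used Cheng-Prusoff, IC50 = Ki(1+[S]/Km), with [S]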

Assay [2] has as its system Staphylococcus aureus. Description: Antimicrobial activity against methicillin-resistant Staphylococcus aureus ATCC 43300 measured after overnight incubation by microdilution method. It is filed as functional.
In assay [3] the test system is Escherichia coli. Description: Antimicrobial activity against TolC-deficient Escherichia coli measured after overnight incubation by microdilution method. It is filed as functional.
Assay [4] has as its system Escherichia coli. Description: Antimicrobial activity against wild-type Escherichia coli BW25113 measured after overnight incubation by microdilution method. Type of assay: functional.
The subject of assay [5] is Staphylococcus aureus. In words: Antimicrobial activity against Staphylococcus aureus ATCC 29213 measured after overnight incubation by microdilution method. Type of assay: functional.

Take `Cc1cc2ncn(Cc3ccc(Cl)c(Cl)c3)c2cc1C`: the MIC (commonly the lowest concentration that inhibits growth of the organism) with Francisella tularensis is 7.8 µg/mL (≈ 25.6 µM); against Staphylococcus aureus [2] it was 50 µg/mL (≈ 164 µM); in the assay on Escherichia coli [3], 6.25 µg/mL (≈ 20.5 µM); with Escherichia coli [4], greater than 200 µg/mL. Further, the IC50 (as a rule, the point on the concentration scale where inhibition reaches its midpoint) in assay [1] is 300 nM.

As to `c1cc2c(cc1Cn1cnc3cc4c(cc31)CCCC4)OCO2`, the MBC – broadly, the lowest tested concentration that kills the bacteria rather than only halting them – with Francisella tularensis was 18.8 µg/mL (≈ 61.4 µM); in the assay with Staphylococcus aureus [5], greater than 25 µg/mL; with Staphylococcus aureus [2], greater than 25 µg/mL; in the assay on Escherichia coli [3] it was 25 µg/mL (≈ 81.6 µM). In addition, the MIC was 4.7 µg/mL (≈ 15.3 µM) in the assay on Francisella tularensis; 4.7 µg/mL (≈ 15.3 µM) against Staphylococcus aureus [5]; 6.3 µg/mL (≈ 20.6 µM) in the assay on Staphylococcus aureus [2]; 9.4 µg/mL (≈ 30.7 µM) in the assay on Escherichia coli [3]; greater than 12.5 µg/mL in the assay with Escherichia coli [4]. Moreover, the IC50 in assay [1] is 320 nM. In assay [1], the Ki (usually a dissociation constant, usually derived from enzyme kinetics or from competition with a known ligand) came out at 330 nM.

Take `CC(c1ccc(Cl)c(Cl)c1)n1cnc2cc3c(cc21)CC(C)(C)C3` (stereo not given): the MIC in the assay on Francisella tularensis is greater than 12.5 µg/mL; in the assay on Staphylococcus aureus [5], 4.7 µg/mL (≈ 13.1 µM); against Staphylococcus aureus [2] it was 4.7 µg/mL (≈ 13.1 µM); against Escherichia coli [3] it was greater than 12.5 µg/mL; with Escherichia coli [4], greater than 12.5 µg/mL. Further, the IC50 in assay [1] turned out to be 240 nM. Moreover, the results for the MBC against Staphylococcus aureus [5], in the assay with Staphylococcus aureus [2] and with Escherichia coli [3] were greater than 12.5 µg/mL, greater than 12.5 µg/mL and greater than 25 µg/mL, respectively.

For the molecule `CC(c1ccc(Cl)c(Cl)c1)n1cnc2cc3c(cc21)CCCC3` (stereo not given), the MBC against Francisella tularensis was determined as 25 µg/mL (≈ 72.4 µM); in the assay on Staphylococcus aureus [5] it was 25 µg/mL (≈ 72.4 µM); with Staphylococcus aureus [2], 25 µg/mL (≈ 72.4 µM); against Escherichia coli [3] it was 12.5 µg/mL (≈ 36.2 µM). In addition, the minimal inhibitory concentration (MIC) against Francisella tularensis was 3.1 µg/mL (≈ 8.98 µM); against Staphylococcus aureus [5] it was 3.1 µg/mL (≈ 8.98 µM); with Staphylococcus aureus [2], 3.1 µg/mL (≈ 8.98 µM); against Escherichia coli [4], greater than 12.5 µg/mL. In assay [1], the IC50 amounted to 14 nM.

On to `Cc1cc2ncn(C(C)c3ccc(Cl)c(Cl)c3)c2cc1C` (stereo not given), for which the minimal inhibitory concentration (MIC) was greater than 12.5 µg/mL in the assay with Francisella tularensis; 12.5 µg/mL (≈ 39.2 µM) against Staphylococcus aureus [5]; 12.5 µg/mL (≈ 39.2 µM) in the assay with Staphylococcus aureus [2]; 6.3 µg/mL (≈ 19.7 µM) against Escherichia coli [3]; greater than 12.5 µg/mL against Escherichia coli [4]. The concentration for half-maximal inhibition (IC50) in assay [1] came out at 370 nM.

In the case of `CC(c1ccc(Cl)c(Cl)c1)n1cnc2cc3c(cc21)COC3` (stereo not given), the MIC against Francisella tularensis, against Staphylococcus aureus [5], in the assay on Staphylococcus aureus [2], with Escherichia coli [3] and in the assay with Escherichia coli [4] was greater than 12.5 µg/mL throughout. Besides, the IC50 in assay [1] amounted to 890 nM.

Consider `CC(c1ccc(Cl)c(Cl)c1)n1cnc2cc3c(cc21)CCC3` (stereo not given), for which the MBC is 9.4 µg/mL (≈ 28.4 µM) against Francisella tularensis, greater than 25 µg/mL against Staphylococcus aureus [5], 12.5 µg/mL (≈ 37.7 µM) in the assay with Staphylococcus aureus [2] and 12.5 µg/mL (≈ 37.7 µM) with Escherichia coli [3]. The MIC with Francisella tularensis is 3.9 µg/mL (≈ 11.8 µM); against Staphylococcus aureus [5] it was 5.5 µg/mL (≈ 16.6 µM); against Staphylococcus aureus [2], 6.3 µg/mL (≈ 19 µM); in the assay on Escherichia coli [3], 3.1 µg/mL (≈ 9.36 µM); with Escherichia coli [4], greater than 12.5 µg/mL. In addition, the IC50 in assay [1] was found to be 18 nM.

In the assay on Francisella tularensis, `COc1ccc(Cn2cnc3cc4c(cc32)CCC4)cc1C` came in with an MBC of 12.5 µg/mL (≈ 42.8 µM). For the same molecule, the MIC is 5.5 µg/mL (≈ 18.8 µM) against Francisella tularensis; greater than 12.5 µg/mL against Staphylococcus aureus [5]; greater than 12.5 µg/mL against Staphylococcus aureus [2]; 12.5 µg/mL (≈ 42.8 µM) against Escherichia coli [3]; greater than 12.5 µg/mL against Escherichia coli [4]. Also, the IC50 in assay [1] is 5 nM.

Take `COc1ccc(Cn2cnc3cc4c(cc32)CCCC4)cc1OC`: the MIC against Francisella tularensis, against Staphylococcus aureus [5], in the assay on Staphylococcus aureus [2], against Escherichia coli [3] and in the assay with Escherichia coli [4] was greater than 12.5 µg/mL throughout. Moreover, the half-maximal inhibitory concentration (IC50) in assay [1] is 1360 nM. Also, the Ki in assay [1] is 1430 nM.

Consider `COc1ccc(Cn2cnc3cc4c(cc32)CCCC4)cc1C`, for which the figures for the MBC against Francisella tularensis, against Staphylococcus aureus [5] and in the assay on Escherichia coli [3] were 6.3 µg/mL (≈ 20.6 µM), 25 µg/mL (≈ 81.6 µM) and 9.4 µg/mL (≈ 30.7 µM), respectively. Also, the minimal inhibitory concentration (MIC) against Francisella tularensis is 3.1 µg/mL (≈ 10.1 µM); against Staphylococcus aureus [5], 6.3 µg/mL (≈ 20.6 µM); with Staphylococcus aureus [2], 12.5 µg/mL (≈ 40.8 µM); with Escherichia coli [3], 4.7 µg/mL (≈ 15.3 µM); in the assay on Escherichia coli [4], greater than 12.5 µg/mL. For the same molecule, the half-inhibitory concentration (IC50) in assay [1] was 140 nM. Moreover, the Ki in assay [1] was determined as 130 nM.
